High-throughput results (PubChem)
CHO parental Ca: counter-screen for OX1R antagonists: effect in parental CHO cells; AID 463079; inhibition, % at 5.6 µM; 330,000 compounds, 0.63% hits; parental CHO-K1, ATP-induced calcium, Fluo-8 fluorescence;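 active = inhibition above that plate's mean sample inhibition plus 3 SD, cut at about 26% in these data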;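 also: 0% = ATP-challenged DMSO wells and 100% = DMSO wells without ATP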
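material = parental CHO cells | also added = ATP as calcium-mobilizing challenge | dosing = single point at 5.6 µM | detection = intracellular calcium via Fluo-8 no-wash fluorescent dye | read-out = % inhibition | benchmarks = low control ATP plus DMSO, high control DMSO only | repeats = one well per compound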
TAAR1 ag: agonists of human TAAR1. AID 624467. CHO RD-HGA16 TAAR1, Fluo-8 calcium fluorescence; vehicle wells 0%, saturating PEA agonist 100%. Q96RJ0. 360,000 compounds, 0.99% hits. activation, % at 3 µM;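 active = activation above the mean activation of all test compounds in the run plus 3 SD, cut at about 38% in these data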
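Test system: RD-HGA16 (CHO) cells co-expressing Gα16 and hTAAR1 | Doses: Single dose, 3 µM | Schedule: 17-24 h seeding, 75 min 37 °C dye, 30 min RT | Evaluation: % activation from peak over basal fluorescence ratio, DMSO-to-PEA scaled | Technique: Kinetic Fluo-8 calcium fluorescence | Benchmarks: Low control DMSO, high control PEA (EC100)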
OX1R antag-1: antagonists of human orexin 1 receptor. O43613. CHO/OX1R cells, Fluo-8 calcium fluorescence, orexin A. inhibition, % at 5 µM. 330,000 compounds, 0.43% hits;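 active = inhibition above its plate's threshold, mean inhibition of all tested compounds on the plate plus 3 SD, cut at about 37% in these data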;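 also: 0% = orexin A challenge wells and 100% = SB-334867-A antagonist wells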
Target sequence (O43613 whole entry, looked up): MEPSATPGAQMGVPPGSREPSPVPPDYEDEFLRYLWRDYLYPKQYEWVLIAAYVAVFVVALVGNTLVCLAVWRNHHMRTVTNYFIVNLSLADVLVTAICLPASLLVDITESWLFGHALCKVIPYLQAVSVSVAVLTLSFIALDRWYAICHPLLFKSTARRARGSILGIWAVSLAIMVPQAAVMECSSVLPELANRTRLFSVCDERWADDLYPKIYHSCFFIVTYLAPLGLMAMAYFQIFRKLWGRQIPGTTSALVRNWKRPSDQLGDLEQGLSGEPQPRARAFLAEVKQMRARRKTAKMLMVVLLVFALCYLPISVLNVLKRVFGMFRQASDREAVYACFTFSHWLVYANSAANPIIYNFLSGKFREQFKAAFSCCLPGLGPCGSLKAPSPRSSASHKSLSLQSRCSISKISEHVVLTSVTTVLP
TAAR1 antag: human TAAR1 antagonism; CHO RD-HGA16 TAAR1, Fluo-8 calcium fluorescence, antagonist; inhibition, % at 3 µM; 360,000 compounds, 1.5% hits; AID 624466;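 active = inhibition above a per-plate cutoff, the mean inhibition of test compounds on that plate plus 3 SD, cut at about 49% in these data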;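 also: 0% = DMSO plus EC80 beta-PEA response and 100% = DMSO alone without agonist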
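Test system – hTAAR1-expressing CHO RD-HGA16 cells, Gα16-coupled · Reagent – β-PEA at EC80 concentration, post-compound challenge · Compound dosing – 3 µM, single point · Timing – 140 s kinetic read after compound, 140 s after agonist · Detection – Fluo-8 intracellular calcium dye fluorescence, real-time kinetic reads · Control set – DMSO and EC80 PEA controls · Repeats – n of 1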
OX1R antag-2: OX1R (human) antagonism | O43613 | 330,000 compounds, 1.8% hits | inhibition, % at 6.6 µM | AID 485270 | OX1R-expressing cells, FRET antagonist read-out; in the data active = inhibition mostly above about 38%, no sharp cut-off; inactive = mostly below about 40%;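 also: 0% = agonist challenge alone and 100% = reference antagonist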
TAAR1 ag conf: confirmation of human TAAR1 agonists; shares compounds with TAAR1 ag; CHO RD-HGA16 TAAR1, Fluo-8 calcium fluorescence; scaled: DMSO 0%, maximal phenethylamine 100%; activation, % at 3 µM; 2,400 compounds, 82% hits; AID 651783;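 active = activation above a cutoff set at the run's mean compound activation plus 3 SD, cut at about 39% in these data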
Ga16 nonsel ag: nonselective agonist in parental cells, TAAR1 agonist counter-screen; 2,400 compounds, 50% hits; AID 651787; shares compounds with TAAR1 ag; CHO-Ga16 parental, Fluo-8 calcium fluorescence; normalized to maximal ATP response, DMSO zero; activation, % at 3 µM;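 active = activation above the run cutoff, the mean activation over all tested wells plus 3 SD, cut at about 12% in these data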;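 also: 0% = DMSO wells and 100% = maximal ATP response on the peak over basal ratio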
TAAR1 desensitize: TAAR1 response desensitization, agonist counter-screen | shares compounds with TAAR1 ag | 2,400 compounds, 46% hits | CHO RD-HGA16 hTAAR1, Fluo-8 calcium, beta-PEA response inhibition | AID 651951 | inhibition, % at 3 µM;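 active = inhibition above the run cutoff, the mean inhibition of all test compounds plus 3 SD, cut at about 49% in these data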;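 also: beta-PEA stimulus applied at its EC80; loss of beta-PEA calcium signal after compound pretreatment read as receptor desensitization; 0% = DMSO with beta-PEA at EC80 and 100% = DMSO alone without agonist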
Ga16 nonsel ant: nonselective Ga16 antagonist in TAAR1 agonist counter-screen | shares compounds with TAAR1 ag | inhibition, % at 3 µM | CHO-Ga16 ATP-induced calcium, Fluo-8 fluorescence | 2,400 compounds, 39% hits | AID 651952;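 active = inhibition above the plate's mean compound inhibition plus 3 SD, computed per plate, cut at about 22% in these data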;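 also: 0% = EC80 ATP with DMSO and 100% = DMSO wells without ATP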
* marks the source's active call; other numbers are inactive results; · = no result given; + = active, no number; ! = not active in a repeat. This is a sample that favours compounds with a hit; in the whole collection about 4% have one here.

SMILES	CHO parental Ca	TAAR1 ag	OX1R antag-1	TAAR1 antag	OX1R antag-2	TAAR1 ag conf	Ga16 nonsel ag	TAAR1 desensitize	Ga16 nonsel ant
O=C(NCc1ccc2c(c1)OCO2)C(=O)NC1CCCCC1	6.3	3.8	7.7	-20.6	16.2	·	·	·	·
CCOC(=O)NC(NCCc1ccccc1)(C(F)(F)F)C(F)(F)F	-4.4	87.3*	-9.0	86.7*	8.5	97.9*	14.8*	87.4*	-8.0
CCCCc1c(-c2ccccc2OC)ncn1Cc1ccc(OC)c(Cl)c1	·	6.1	·	-6.5	·	·	·	·	·
O=[N+]([O-])c1cc(Cl)c2cccnc2c1O	-7.9	44.0*	-4.2	7.2	34.1	5.9	10.3	5.2	5.5
Cc1c(CN2CCCC(C)C2)c(O)n(CCO)c(=O)c1C#N (stereo not given)	1.3	·	-11.4	·	9.0	·	1.2	·	7.9
COC(=O)[C@H](CCSC)NC(=O)NCCc1ccccc1F	-8.0	46.6*	2.8	-1.1	7.1	53.2*	0.9	25.9	7.7
OC(c1ccc(-c2ccccc2)cc1)c1ncc(-c2cccc(F)c2)[nH]1 (stereo not given)	·	1.4	·	5.5	·	·	·	·	·
COCC(=O)Nc1ncc(S(=O)(=O)c2ccc([N+](=O)[O-])cc2)s1	3.6	2.4	-12.8	7.3	22.5	·	·	·	·
CCN(CC)CCNC(=O)c1ccc(Cl)c(S(=O)(=O)Nc2ccc(Cl)cc2)c1	-24.5	69.9*!	-25.3	38.9	7.5	3.7	0.9	9.3	4.1
Fc1ccc(Nc2nc(N3CCOCC3)c3ccccc3n2)cc1	-3.4	64.8*	-26.0	63.2*	22.0	65.0*	7.4	41.9	16.4
CC(=NCCc1ccccc1)C1=C(O)C(c2ccccc2)OC1=O (stereo not given)	-14.4	73.0*	-21.9	14.3	9.0	77.0*	1.9	37.4	11.1
O=C(NCc1n[nH]c(=S)n1-c1cccc(C(F)(F)F)c1)c1ccc(S(=O)(=O)N2CCCCC2)cc1	-7.5	-3.4	-10.8	-3.4	8.8	·	·	·	·
Cc1cc(C)nc(/N=C(\N)Nc2ccc(S(=O)(=O)Nc3nc(C)cc(C)n3)cc2)n1	-15.7	·	-15.1	·	31.6	·	·	·	·
Cn1c(CN2CCCC2)nc2cc(NS(=O)(=O)c3ccc(Cl)cc3)ccc21	-7.5	69.5*	5.0	8.3	15.2	93.0*	29.7*	22.1	7.5
COc1cccc(C2C(C(=O)Nc3ccccc3)=C(C)N=c3s/c(=C/c4ccc(OCC(=O)O)cc4)c(=O)n32)c1 (stereo not given)	-2.1	0.2	-4.3	0.6	18.1	·	·	·	·
Cc1ccc2c(c1)c(C)c(C)n2CC(O)Cn1nc(C)cc1C (stereo not given)	-23.4	0.9	-7.2	1.4	28.2	·	·	·	·
O=c1cc(Nc2ccc3c(c2)OCO3)[nH]c(=O)n1-c1ccc(Br)cc1	-10.3	48.0*	-7.5	-7.1	-0.1	76.0*	5.9	24.5	7.4
O=C(N/N=C/c1cccc(O)c1)N/N=C/c1cccc(O)c1	2.6	46.4*	10.6	16.1	1.6	81.0*	1.4	38.0	11.5
COC(=O)c1c(-n2c(C)cc(C=O)c2C)sc2c1CCCC2	-11.4	40.7*	-1.5	72.2*	-1.3	-3.9	0.5	0.4	3.1
O=C(/C=C/c1ccc(F)cc1)NC(=S)NNC(=O)[C@H]1C[C@@H]1c1ccccc1	-5.7	132.0*	-18.9	81.9*	-2.1	88.0*	98.5*	71.9*	66.5*
